In ChEMBL document CHEMBL1147405, “New bicyclam-GalCer analogue conjugates: synthesis and in vitro anti-HIV activity” (Bioorg Med Chem Lett, 2004):

What was measured:
CEM-SS [1] = assay: Effective concentration of compound against HIV-1 LAI strain in CEM-SS cells; type: functional, cell-based; conditions: Homo sapiens
Summary of the method: (§1)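 CEM-SS cells infected with HIV-1 LAI. Virus replication followed by reverse transcriptase activity measurement. EC50 is the concentration inhibiting 50% of virus replication. Relative potency is the ratio to AMD3100.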

[2] = (§2) Concentration of compound causing 50% death of uninfected cells; type: cell-based; conditions: human, CEM-SS cells (uninfected)
Summary of the method: (§3)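 Uninfected cells of each line (CEM-SS, MT4 or PBMC) exposed to compound; CC50 taken as the concentration causing 50% death of uninfected cells.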

CEM-SS [3] = assay: Potency of compound against HIV-1 LAI strain in CEM-SS cells relative to AMD3100; type: functional, Homo sapiens; summary of the method: as §1
GHOST CXCR4 [4] = assay: Inhibitory concentration of compound against HIV-1 LAI strain in GHOST CXCR4 cell line; type: functional, cell-based; conditions: Homo sapiens
Summary of the method: (§4)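 GHOST osteosarcoma cells express CD4, CXCR4 or CCR5 plus an HIV-2 LTR-GFP reporter, grown in Dulbecco medium with 10% FCS. Seeded at 2.5 10⁵ per well; 24 h later pretreated with compound for 1 h at 37 °C. Infected with HIV-1 Lai (CXCR4) or Bal (CCR5), 2 h adsorption, washed, cultured 48 h with drug. GFP+ cells counted by flow cytometry; IC50 from median-effect plot.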

GHOST CXCR4 [5] = assay: Potency of compound against HIV-1 LAI strain in GHOST CXCR4 cell line relative to AMD3100; type: functional, Homo sapiens; summary of the method: as §4
MT4 [6] = assay: Potency of compound against HIV-1 IIIB strain in MT-4 cells relative to AMD3100; type: functional, Homo sapiens
Summary of the method: (§5)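 MT4 cells infected with HIV-1 IIIB. Virus-induced cytopathogenic effect scored. EC50 is the concentration protecting 50% of infected cells against cytopathogenicity. Relative potency is expressed against AMD3100.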

MT4 [7] = assay: Effective concentration of compound against HIV-1 IIIB strain in MT-4 cells; type: functional, cell-based; conditions: Homo sapiens; summary of the method: as §5
[8] = as §2; type: ADME, cell-based; conditions: human; summary of the method: as §3
PBMC [9] = assay: Effective concentration of compound against HIV-1 89.6 strain in PBMC cells; type: functional, cell-based; conditions: Homo sapiens
Summary of the method: (§6)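 PBMC infected with dual-tropic HIV-1 89.6. Virus growth measured by reverse transcriptase activity. EC50 is the concentration protecting 50% of infected cells. Relative potency is expressed against AMD3100.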

PBMC [10] = assay: Potency of compound against HIV-1 89.6 strain in PBMC cells relative to AMD3100; type: functional, Homo sapiens; summary of the method: as §6
GHOST CCR5 = assay: Inhibitory concentration of compound against HIV-1 Ba1 strain in GHOST CCR5 cell line; type: functional, cell-based; conditions: Homo sapiens; summary of the method: as §4

Row | Compound | EC50 (CEM-SS [1]) [nM] | IC50 (GHOST CXCR4 [4]) [nM] | IC50 (GHOST CCR5) [nM] | CC50 [2] [nM] | Relative potency (CEM-SS [3]) | Relative potency (GHOST CXCR4 [5]) | Relative potency (MT4 [6]) | EC50 (MT4 [7]) [nM] | CC50 ([8]; MT4 cells (uninfected)) [nM] | CC50 ([8]; PBMC (uninfected)) [nM] | EC50 (PBMC [9]) [nM] | Relative potency (PBMC [10])
1 | CCOC(=O)CCCCN1CCCN(Cc2ccc(CN3CCCNCCNCCCNCC3)cc2)CCNCCCNCC1 | 910 | 7.1 | > 50000 | > 100000 | ~7 | ~7 | ~10 | 690 | > 100000 | > 100000 | 25 | ~7
2 | c1cc(CN2CCCNCCNCCCNCC2)ccc1CN1CCCNCCNCCCNCC1 [PLERIXAFOR] | 127 | 0.95 | > 5000 | > 10000 |  |  |  | 65 | > 10000 | > 10000 | 3.8 | 
3 | Cc1cn([C@H]2C[C@H](N=[N+]=[N-])[C@@H](CO)O2)c(=O)[nH]c1=O [ZIDOVUDINE] | 6.3 |  |  |  |  |  |  | 9.9 |  |  | 24 | 

More lines, main results first:

Row | EC50 (CEM-SS [1]) [nM] | IC50 (GHOST CXCR4 [4]) [nM] | IC50 (GHOST CCR5) [nM] | Compound | CC50 [2] [nM] | Relative potency (CEM-SS [3]) | Relative potency (GHOST CXCR4 [5]) | Relative potency (MT4 [6]) | EC50 (MT4 [7]) [nM] | CC50 ([8]; MT4 cells (uninfected)) [nM] | CC50 ([8]; PBMC (uninfected)) [nM] | EC50 (PBMC [9]) [nM] | Relative potency (PBMC [10])
4 | 5200 | 86 | > 50000 | CCCCCCCCCCCCCC(=O)N[C@@H](CCCCNC(=O)CCCCN1CCCN(Cc2ccc(CN3CCCNCCNCCCNCC3)cc2)CCNCCCNCC1)C(=O)N[C@@H](CO[C@@H]1O[C@@H](CO)[C@H](O)[C@H](O)[C@@H]1O)C(=O)O | > 50000 | ~40 | ~90 | ~45 | 2800 | > 50000 | > 28000 | 470 | ~125
5 | 6000 | 21 | > 10000 | CCCCCCCCCCCCCC(=O)N[C@@H](CCCCNC(=O)CCCCN1CCCNCCN(Cc2ccc(CN3CCCNCCNCCCNCC3)cc2)CCCNCC1)C(=O)N[C@@H](CO[C@@H]1O[C@@H](CO)[C@H](O)[C@H](O)[C@@H]1O)C(=O)O | > 100000 | ~50 | ~20 | ~45 | 2900 | > 100000 | > 10000 | 250 | ~65
6 | 10000 |  |  | CCCCCCCCCCCCCC(=O)N[C@@H](CO[C@@H]1O[C@@H](CO)[C@H](O)[C@H](O)[C@@H]1O)C(=O)O | > 100000 |  |  |  | > 100000 | > 100000 |  |  | 
